S1P4 antagonist: S1P4 receptor antagonists, primary screen, cell-based; S1P4-expressing cells, antagonist mode, reporter read-out; actives 0.26% (n = 220,000); AID 1510, 2009; inhibition, % at 4.98 µM; Sphingosine 1-phosphate receptor 4 (Homo sapiens), O95977; in the data active means inhibition above about 29%;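 further: 0% = wells stimulated with agonist and 100% = vehicle wells without agonist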
Target sequence (O95977 whole entry, looked up): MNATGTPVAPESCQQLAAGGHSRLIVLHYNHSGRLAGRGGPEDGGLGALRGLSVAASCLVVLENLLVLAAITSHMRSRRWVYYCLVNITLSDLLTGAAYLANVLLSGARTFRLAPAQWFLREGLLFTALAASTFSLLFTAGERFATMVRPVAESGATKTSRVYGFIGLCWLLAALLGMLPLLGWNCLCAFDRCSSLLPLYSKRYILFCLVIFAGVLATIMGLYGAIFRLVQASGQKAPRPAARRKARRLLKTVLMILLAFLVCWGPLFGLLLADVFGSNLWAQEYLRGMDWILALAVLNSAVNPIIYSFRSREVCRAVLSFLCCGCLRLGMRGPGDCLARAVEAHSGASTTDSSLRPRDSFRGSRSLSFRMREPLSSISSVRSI
S1P4 agonist: S1P4 receptor agonists, primary screen, cell-based | Sphingosine 1-phosphate receptor 4 (Homo sapiens), O95977 | S1P4-expressing cell line, agonist reporter assay | activation, % at 4.98 µM | actives 0.35% (n = 220,000) | AID 1509, 2009; in the data active means activation above about 11%;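 further: 0% = DMSO vehicle and 100% = reference agonist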
NPY-Y2 antag: NPY-Y2 receptor antagonists, primary screen, cell-based; Neuropeptide Y receptor type 2 (Homo sapiens), P49146; NPY-Y2 expressing cells, antagonist mode; inhibition, % at 2.7 µM; actives 0.99% (n = 140,000);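 further: 0% = vehicle with agonist challenge and 100% = reference antagonist with challenge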
NPY-Y1 antag: NPY-Y1 receptor antagonists, primary screen, cell-based; AID 1040, 2008; actives 1% (n = 200,000); inhibition, % at 3.6 µM; Neuropeptide Y receptor type 1 (Homo sapiens), P25929; HEK293-CNG Y1 cells, membrane potential fluorescence; NPY at EC95, then isoproterenol;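 active means inhibition above the campaign mean inhibition of all tested compounds plus 3 SD, cut at about 20% in these data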;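 further: 0% = DMSO wells given NPY plus isoproterenol and 100% = isoproterenol alone without NPY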
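material = HEK293 cells with Y1 receptor plus CNG channel | also added = NPY 25 nM then isoproterenol 1 µM plus Ro 20-1724 25 µM | schedule = dye 3 h, compound 60 min room temperature, stimulation 45 min | measured by = membrane potential fluorescence | benchmarks = high control isoproterenol alone, low control NPY with isoproterenol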
NPY1 pot ag: NPY-Y1 receptor potentiators or agonists, primary screen, cell-based; Neuropeptide Y receptor type 1 (Homo sapiens), P25929; NPY-Y1 expressing cells, potentiator/agonist activation; activation, % at 3.6 µM; actives 0.37% (n = 220,000); AID 1304, 2008; in the data active means activation above about 33%, passing the limit was not always enough;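 further: cells stimulated with NPY at EC10 then isoproterenol at EC100; 0% = low agonist plus stimulus and 100% = saturating agonist plus stimulus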
NPY-Y2 PAM-ag: NPY-Y2 potentiators or agonists, primary screen, cell-based; Neuropeptide Y receptor type 2 (Homo sapiens), P49146; cells expressing NPY-Y2, potentiator/agonist read-out; activation, % at 3.6 µM; actives 0.45% (n = 220,000); AID 1359, 2008; in the data active means activation above about 27%;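 further: cells stimulated with NPY near EC25 plus isoproterenol at EC100; 0% = vehicle plus submaximal agonist and 100% = vehicle plus saturating agonist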
NPY1 antag conf: NPY-Y1 receptor antagonists, retest of hits, confirmation, HEK293-CNG cells, membrane potential fluorescence, triplicate. inhibition, % at 3.6 µM. AID 1254, 2008. shares compounds with NPY-Y1 antag. cAMP; NPY challenge against isoproterenol-raised cAMP. actives 21% (n = 1,200); in the data active means inhibition above about 20%;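 further: 0% = vehicle with agonist plus stimulus and 100% = stimulus alone without agonist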
NPY2 antag ctr: NPY-Y2 receptor antagonists, selectivity check, confirmation, counter-screen for NPY-Y1 antagonist project, HEK293-CNG cells, membrane potential fluorescence, triplicate. shares compounds with NPY-Y1 antag. inhibition, % at 3.6 µM. antagonism; cells given NPY, then isoproterenol. actives 28% (n = 1,200);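 further: 0% = DMSO with agonist challenge and 100% = reference antagonist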
* = called active by the depositor; . = no result shown. Compounds with a hit are over-represented: about 2.4% of the library has one in this group of screens. Unless noted, no stated cut-off is given here; in the data, active means inhibition above about 17%; inactive means the rest.

SMILES	S1P4 antagonist	S1P4 agonist	NPY-Y2 antag	NPY-Y1 antag	NPY1 pot ag	NPY-Y2 PAM-ag	NPY1 antag conf	NPY2 antag ctr
CCCn1nc(NS(C)(=O)=O)c2cc3cccc(C)c3nc21	9.3	1.6	11.6	27.1*	-28.8	-33.8	15.4	14.6
CCCn1c(SCC(=O)Nc2ccccc2N2CCCCC2)nc2c1c(=O)n(C)c(=O)n2C	8.1	0.5	11.0	25.8*	-33.1	-11.7	15.1	13.1
CCCNC(=O)Cn1c(-c2ccc(F)cc2)cc(C(=O)OCC)c1C	-20.3	0.3	.	10.4	-3.9	-1.3	.	.
CCOC(=O)C1(Cc2ccc(Cl)cc2)CCN(C(=O)CCc2cnccn2)CC1	-30.3	0.4	.	1.2	6.3	-7.7	.	.
O=c1[nH][nH]c2cc(=O)n(-c3cccc(C(F)(F)F)c3)nc12	3.5	-0.9	.	3.8	-5.7	-7.6	.	.
O=C(N1CCN(c2ccc(F)cc2)CC1)C12CC3CC(CC(C3)C1)C2	-4.6	0.4	3.2	15.2	10.7	-17.3	.	.
COC(=O)c1cc(-c2ccc(Br)cc2)on1	-20.9	2.2	15.1	23.4*	-48.7	-43.7	11.8	17.4*
CCCn1nnc(NC(=O)c2cccc(Cl)c2)n1	-2.1	1.8	1.6	50.6*	10.0	-8.6	1.1	1.4
Cc1nc2c(C(=O)N3CCN(c4ccccn4)CC3)cnn2c(C)c1Cc1cccc(Cl)c1	3.6	2.3	12.6	31.0*	-22.1	-21.0	12.1	12.0
COC(=O)c1ccccc1NC(=O)c1ccc(COc2ccc(C)c(C)c2)o1	-3.7	2.3	10.4	28.7*	-4.7	4.8	9.7	11.9
CN(C)C(=O)c1c([N+](=O)[O-])c(C(C)(C)C)nn1C	-2.5	0.3	4.2	-4.7	-6.7	-9.0	.	.
CCc1cccc(CC)c1NC(=O)Cn1c(-c2ccc(F)cc2)noc1=O	7.6	1.0	.	30.3*	-6.6	-12.4	16.7	5.9
O=C(NN(C(=O)c1ccccc1)c1ccccc1)c1ccccc1	-5.6	0.7	.	.	-0.4	-4.7	.	.
CCCCNc1nc2ccccc2n1CC(=O)N1CCc2ccccc2C1	8.3	-0.5	15.1	22.7*	-33.0	-8.9	8.8	9.2
O=C(CC1C=Cc2ccccc2N1C(=O)c1ccccc1)c1ccccc1 (configuration not stated)	-8.1	0.6	.	.	3.8	-0.1	.	.
O=[N+]([O-])c1cc2c(c(CSc3ncccn3)c1)OCOC2	-19.3	0.3	.	24.0*	3.9	-7.4	3.1	6.2
COC(=O)Nc1ccc(S(=O)(=O)N2CCCC(C(=O)N3CCCCCC3)C2)cc1 (configuration not stated)	-12.6	1.4	.	2.0	-15.9	3.0	.	.
CC1(C)CC1C(=O)Nc1ccc([N+](=O)[O-])cc1Br (configuration not stated)	-8.0	1.6	4.1	3.9	-14.4	-16.2	.	.
COc1ccc(C2=NOC(C(=O)N3CCCc4ccccc43)C2)cc1 (configuration not stated)	-14.0	1.1	3.5	5.0	17.6	2.2	.	.
Oc1ccc(Br)cc1/C=N/N1CCCCC1	4.5	-0.9	0.9	-1.7	-4.3	-4.8	.	.
CN1\C(=C/C=C/C=C/C=[N+](C)C)C(C)(C)c2ccccc21	-15.2	2.7	.	150.8*	3.5	-8.3	194.6*	144.7*
O=C(c1nc2ccccn2c1CN1CCCC(OCc2ccccc2)C1)N1CCCC1 (configuration not stated)	-2.3	1.5	.	23.7*	-18.8	-18.5	11.6	5.2
Cc1ccc(S(=O)(=O)N(C)C)cc1-n1c(SCC(=O)Nc2ccccc2)nc2ccccc2c1=O	-4.4	0.3	2.8	4.9	-5.3	-8.5	.	.
O=C1CS/C(=C/C(=O)c2cccc(Cl)c2)N1	-13.8	1.0	.	1.3	-10.6	0.9	.	.
O=C(Nc1ccc2c(c1)OCO2)C1CCN(C(=O)c2ccc(Br)cc2)CC1	-5.6	-0.2	.	33.0*	-7.9	-20.3	11.0	9.3
SMILES	S1P4 antagonist	S1P4 agonist	NPY-Y2 antag	NPY-Y1 antag	NPY1 pot ag	NPY-Y2 PAM-ag	NPY1 antag conf	NPY2 antag ctr
CC(=O)N(CCCc1ccc(C(C)(C)C)cc1)CCCN(C)C	-14.4	-1.2	2.4	9.8	-10.0	-6.9	.	.
CSc1ccc(CN2CCC(CO)(Cc3ccc(Cl)cc3)CC2)cc1	9.5	-3.5	.	52.3*	-75.3	-48.3	39.2*	47.9*
Cc1ccc(C(c2nnnn2CCc2ccccc2)N2CCSCC2)cc1 (configuration not stated)	1.0	-2.2	10.4	20.5*	2.7	2.4	10.2	4.2
CC1CCCN(CCCOc2ccccc2-c2ccccc2)C1 (configuration not stated)	12.6	-1.1	.	24.7*	-5.0	-10.3	14.2	10.7
CSc1nc(N2CCN(c3ccccc3Cl)CC2)c2ccccc2n1	4.5	1.2	.	29.5*	-64.0	-34.3	21.8*	26.7*
O=C1C=C(NCc2ccc(Cl)c(Cl)c2)C2(CCCCC2)O1	-4.2	-1.5	14.8	42.5*	3.0	-6.0	10.3	7.2
COc1ccccc1NNC(=O)C(O)(c1ccccc1)c1ccccc1	0.6	2.2	.	.	22.2	1.1	.	.
CC1CCCC(NC(=O)CSc2ccc(F)cc2)C1C (configuration not stated)	-8.8	-0.1	.	67.5*	1.1	4.8	4.8	2.2
NS(=O)(=O)c1cccc(NC(=O)COC(=O)Cc2ccc(S(=O)(=O)N3CCCCC3)s2)c1	1.8	1.0	.	-1.0	21.6	4.8	.	.
CCOC(=O)c1c(C)nc2sccn12	1.9	-0.7	-1.1	-4.8	9.6	2.8	.	.
CCCCN1C(=O)/C(=C/C=C2\Oc3ccccc3N2CC)SC1=S	-11.9	-0.4	.	-1.6	5.6	-4.1	.	.
COC(=O)c1cc(-c2cccc(OC)c2)on1	11.7	0.7	12.6	27.1*	-37.9	-28.6	11.3	14.8
Cc1cc(C(=O)OCCN2C(=O)c3ccccc3C2=O)c2ccccc2n1	6.8	-2.8	5.4	24.5*	1.3	-4.0	0.6	5.4
COC(=O)c1ccccc1NC(=O)c1cc(OC)cc(OC)c1	-9.8	0.2	3.8	21.1*	-27.9	-7.4	9.2	11.7
Cc1ccc(C)c(NC(=O)C(Sc2nnc(-c3cccs3)o2)c2ccccc2)c1 (configuration not stated)	-10.4	0.3	1.0	2.6	-5.1	-6.7	.	.

High-throughput results: PubChem, The Scripps Research Institute Molecular Screening Center
